Screens: PubChem BioAssay, Broad Institute
FN deposition inh – fibronectin deposition inhibition. inhibition, % at 12.6 µM. AID 743247. 350,000 tested, 0.086% active. AH1F fibroblasts, Alexa488-fibronectin deposition fluorescence, overnight;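 active means mean inhibition across replicates of 30% or more, regardless of how many single replicates reach that level; inconclusive means mean under 30% yet at least half of replicates reach 30%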;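 further: positive control wells lacked labelled fibronectin entirely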
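Assay system: AH1F fibroblasts assembling fluorescent fibronectin matrix; Amount: 10000 AH1F cells per well; Buffer or medium: DMEM, 2% serum; Probe or stimulus: Alexa488-fibronectin, 24 nM final in well; Doses: single compound dose, delivered by pin transfer; Incubation: 1 h adhesion, overnight exposure; Measured by: fluorescence 485/525 nm; Read-out: fibronectin deposition inhibition.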
HIV Env fusion – blocks HIV Env-driven cell-cell fusion. HeLa-JRFL Env/CEM21 cell fusion, luciferase. inhibition, % at 12.3 µM. 360,000 tested, 1.1% active. AID 651610;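 active means mean replicate inhibition score of at least 50 and every replicate individually at or above 50; inconclusive means only one of the two criteria met; inactive means mean below 50 and not all replicates reaching 50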;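 further: 0% = plate neutral controls and 100% = maraviroc near 300 nM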
miR-122 sensor – inhibitors of miR-122 in Huh7 cells; Huh7 miR-122 Renilla luciferase sensor, 48 h; neutral wells = 0, positive control = 100; activation (reporter increase), % at 12.5 µM; 340,000 tested, 0.3% active; AID 602342;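 active means mean replicate activation score at least 90 and every replicate individually at or above 90; inconclusive means only one of the two criteria met; inactive means neither criterion met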;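 further: higher luciferase means less miR-122 activity so hits act as miR-122 inhibitors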
Vif inh – inhibitors of HIV Vif. HEK293T cells, Vif self-association by quenched fluorescence, imaging, 24 h. inhibition, % at 7.49 µM. 340,000 tested, 0.35% active. AID 602346; in the data active means inhibition above about 50%, passing the limit was not always enough; inconclusive means no clear call, values can overlap the other calls; inactive means below about 31%
S100A4 MyoIIA – inhibitors of human S100A4 binding to myosin IIA peptide. P26447. inhibition, % at 10.7 µM. 360,000 tested, 0.14% active. S100A4/TAMRA-MyoIIA peptide fluorescence polarization;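 active means mean inhibition of at least 70% across replicates, with every replicate also reaching that level; inconclusive means mean inhibition reaches 70% but some replicates fall short; inactive means mean inhibition below 70%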
Target sequence (P26447 whole entry, looked up): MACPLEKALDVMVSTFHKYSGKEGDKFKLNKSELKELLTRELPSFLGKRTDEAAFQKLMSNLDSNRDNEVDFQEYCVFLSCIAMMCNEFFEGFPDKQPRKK
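Material: S100A4 monomer protein / Buffer or medium: 50 mM HEPES pH 7.2, 10 mM CaCl2, 100 mM KCl / Times: 5 min incubation before reading / Benchmarks: neutral control DMSO, positive control TFP / Reagent: labelled myosin peptide probe, 5 nM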
Ecoli rRNA inh – selective bacterial rRNA inhibition in E. coli | E. coli WT GFP vs humanized-ribosome RFP mutants, fluorescence, 24 h; hits give low values; DMSO median 0, no signal -100 | GFP signal change (wild-type ribosome), % (no concentration beside the values) | 350,000 tested, 1.6% active;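 active means significant combined selectivity score with lowered wild-type GFP, culture density cut under 30%, mutant RFP and density less affected; inactive means any of these conditions unmet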
Active calls of the source: *; i = inactive; ? = inconclusive; . = no result given; [ ] = dose if it differs, or a comment. Hits are enriched below; roughly 2.6% of the tested compounds scored in any of these assays.

SMILES	FN deposition inh	HIV Env fusion	miR-122 sensor	Vif inh	S100A4 MyoIIA	Ecoli rRNA inh
Cc1c(NC(=S)N/N=C/c2cc([N+](=O)[O-])ccc2O)c(=O)n(-c2ccccc2)n1C	6.4	29.2	-1.7	13.7	-3.8	-22.1*
CN(C)c1ccc2c(c1)[C@H]1C[C@@H](CC(=O)NCc3ccc(Oc4ccccc4)cc3)O[C@@H](CO)[C@H]1O2	-1.0	10.9[16.7 µM]	2.9[16.7 µM]	.	-3.7	-3.9
CC(=NNc1ccc2ccccc2n1)c1ccccc1O	-10.3	17.7	.	-19.4	-6.0	-13.0
Cc1ccccc1C(=O)NNC(=O)Cc1cccc2ccccc12	.	.	-2.0	3.1	-5.7	-40.8*
Cc1ccc(-c2ccc3c(c2)O[C@H](CN(C)Cc2cccnc2)[C@@H](C)CN([C@H](C)CO)S3(=O)=O)cc1	14.9	78.5*[16.7 µM]	4.9[16.7 µM]	.	-8.2	-7.1
Cc1ccc(CN2CC(N3CCCCC3)CS2(=O)=O)cc1 (stereo unspecified)	-1.4	1.4	-0.6	.	-3.1	-1.4
O=C(Nc1ccc(OCC(F)(F)C(F)F)c(C(F)(F)F)c1)c1ccc(Cl)cc1	-6.6	68.5*	-5.1	.	.	.
CCOC(=O)CC(=O)CSc1nc2c(sc(=S)n2-c2ccc(C)c(C)c2)c(=O)[nH]1	-7.5	3.6	-3.7	-8.9	-10.8	-18.1
C[C@@H]1CCCCO[C@H](CN(C)C(=O)C2CCCCC2)[C@H](C)CN([C@@H](C)CO)C(=O)c2cc(NS(=O)(=O)c3cccs3)ccc2O1	.	23.6[16.7 µM]	-12.1[16.7 µM]	.	-8.6	-3.8
Cc1cc(C(C)(C)C)ccc1OCCCCN1CCCC1	0.7	4.8	.	0.7	.	.
O=C(C[C@H]1CC[C@H](NC(=O)C2CCOCC2)[C@@H](CO)O1)Nc1ccc(-c2ccccc2)cc1	.	10.3[16.7 µM]	.	.	-2.2	-4.2
O=C(N=c1ccn(-c2nc3ccccc3nc2NS(=O)(=O)c2ccc(Cl)cc2)cc1)c1cccs1	-17.5	-6.5	.	82.5*	-1.0	20.9
C[C@@H]1CCCCO[C@H](CN(C)S(=O)(=O)c2cn(C)cn2)[C@H](C)CN([C@@H](C)CO)C(=O)c2cc(NC(=O)c3ccncc3)ccc2O1	.	-3.0[16.7 µM]	7.8[16.7 µM]	.	17.8	0.6
CC1=C(C(=O)OCc2ccc3c(c2)OCO3)C(c2ccc(O)c([N+](=O)[O-])c2)NC(=O)N1 (stereo unspecified)	-4.6	49.3	.	4.8	3.1	10.0
FC(F)Oc1ccc(-n2cc(-c3ccc(Cl)cc3)[n+]3c2CCCCC3)cc1	5.6	-4.6	.	7.2	1.0	-47.1*
Cc1ccnc(Nc2nc(-c3ccc(F)cc3)cs2)c1	-3.9	-51.8	-1.7	-11.3	-1.6	-36.4*
COc1ccc(Cl)cc1NC(=O)CNCc1cccs1	11.0	-0.9	-3.7	-4.9	-4.3	-31.8*
O=C(C[C@H]1C[C@@H]2c3cc(NC(=O)NC4CCCC4)ccc3O[C@@H]2[C@@H](CO)O1)NCc1ccc(Cl)cc1	-7.3	.	-7.5[16.7 µM]	.	0.9	-15.7
CC(=C/c1ccccc1)/C=N/N1CCN(Cc2ccc(C)cc2)CC1	-5.3	8.3	6.0	4.2	-4.4	-25.1*
COc1ccc(S(=O)(=O)Nc2ccc3c(c2)[C@H]2C[C@@H](CC(=O)NCC4CC4)O[C@H](CO)[C@H]2O3)cc1	.	-3.9[16.7 µM]	2.4[16.7 µM]	.	-8.0	-4.9
N#Cc1nc(-c2ccccc2F)oc1NCc1cccc2c1OCO2	.	.	-1.8	2.1	0.4	-29.4*
O=C(COC(=O)c1cccc(O)c1)Nc1ccc(OC(F)F)cc1	2.4	-1.5	.	-3.8	-0.2	-25.1*
CC1CCCN(C(=O)Cn2c(-c3nonc3N)nc3ccccc32)C1 (stereo unspecified)	7.2	-26.3	0.6	4.2	.	.
C[C@@H]1CN([C@H](C)CO)C(=O)c2cc(NC(=O)CCN3CCOCC3)ccc2O[C@@H]1CN(C)C(=O)Nc1ccc(F)cc1	0.5	.	1.7[16.7 µM]	.	-2.1	3.5
Cc1cc(O)c(-c2cc(C(=O)NCCc3ccc(S(N)(=O)=O)cc3)[nH]n2)cc1C	0.0	-3.9	4.9	-3.4	-6.4	-34.6*
SMILES	FN deposition inh	HIV Env fusion	miR-122 sensor	Vif inh	S100A4 MyoIIA	Ecoli rRNA inh
COc1ccc([N+](=O)[O-])cc1/C=N/NC(=O)CNC(=O)c1cccc(F)c1	4.2	.	-5.0	-8.0	11.9	-23.2*
O=C(c1ccc(Cl)c(Cl)c1)N1CCC(=O)N(C(COCc2cccc(Cl)c2)Cc2ccccc2)CC1 (stereo unspecified)	11.3	90.7*	-4.1	-4.7	-0.6	.
C[C@@H]1CN([C@@H](C)CO)C(=O)c2cc(NS(=O)(=O)c3cccs3)ccc2O[C@@H]1CN(C)S(C)(=O)=O	.	.	-4.5[16.7 µM]	.	-10.3	6.8
CN(C)CC(=O)Nc1ccc2c(c1)[C@H]1C[C@@H](CC(=O)N3CCOCC3)O[C@H](CO)[C@H]1O2	-10.6	-10.3[16.7 µM]	-3.1[16.7 µM]	.	.	2.5
O=C(C[C@@H]1CC[C@H](NC(=O)c2ccccn2)[C@H](CO)O1)NCc1cc(F)cc(F)c1	-2.5	-5.0[16.7 µM]	.	.	3.6	-0.1
O=C(NC1CCCCC1)N1CC(=O)N2[C@H](C1)[C@H](c1ccc(/C=C/c3ccccc3)cc1)[C@@H]2CO	-10.7	.	.	.	-0.5	4.8
O=[N+]([O-])c1ccc(NN=C(C2CC2)C2CC2)c([N+](=O)[O-])c1	8.5	.	-1.9	.	1.8	-21.5*
COc1cccc(OCCNS(=O)(=O)c2ccccc2[N+](=O)[O-])c1	5.1	.	-1.7	-2.6	-5.3	-21.6*
CCCCOc1ccc(/C=C/C(=O)OCC(=O)N2CC(=O)Nc3ccccc32)cc1OCC	-3.4	61.2*	.	-3.3	15.0	6.3
C[C@H]1CCCCO[C@@H](CN(C)Cc2ccncc2)[C@@H](C)CN([C@@H](C)CO)C(=O)c2cc(NC(=O)Nc3cccc4ccccc34)ccc2O1	.	69.9*[16.7 µM]	-7.3[16.7 µM]	.	0.8	-5.3
O=C(c1cnccn1)N1CC(=O)N2[C@@H](CO)[C@H](c3ccc(-c4ccccc4)cc3)[C@@H]2C1	.	.	.	.	9.1	1.7
CCOc1ccccc1N(C(=O)c1ccccc1Cl)C1=NC(C)(C)CS1	-1.8	4.9	-2.0	-7.9	3.2	-22.6*
COC(=O)c1sc(-c2ccc(Cl)cc2)cc1NC(=O)CSCC(=O)O	8.0	16.4	.	51.3*	2.1	-41.5*
C[C@@H]1CN([C@H](C)CO)C(=O)c2cccc(NC(=O)c3ccncc3)c2O[C@@H]1CN(C)Cc1ccc(-c2ccccc2)cc1	8.9	.	55.5[16.7 µM]	.	2.3	-3.8
COc1ccccc1CNCC(=O)Nc1cc(S(=O)(=O)N2CCCCC2)ccc1C	-1.9	24.8	-8.9	0.0	-2.2	-4.7
CC(Cc1ccccc1)NC(=S)CN1CCCC1=S (stereo unspecified)	-3.4	-0.7	.	-7.3	-18.0	-21.0*
Cc1cc(C)n2nc(N)c(N=Nc3ccccc3)c2n1	7.6	-5.3	.	-0.1	-7.5	13.8
C[C@H]1CN([C@@H](C)CO)C(=O)c2cccc(NC(=O)Nc3cccc4ccccc34)c2O[C@H]1CN(C)S(C)(=O)=O	.	-8.4[16.7 µM]	3.7[16.7 µM]	.	-6.9	-4.9
O=C(COc1ccccc1/C=C1/NC(=O)NC1=O)Nc1ccccc1	3.6	9.3	3.5	-14.8	-1.5	-26.2*
